The source of these data is publication PMC2852926 (The Journal of Biological Chemistry, 2010).

“Also recorded” adds a separate entry of the source. Like-named read-outs stand apart in the source and are kept apart here.

Data set [1] has as its system OM-hydrolyzing activity in human liver cytosol. It is filed as biochemical.
Data set [2] has as its system OM-hydrolyzing activity in human intestinal cytosol. It is filed as biochemical.
Data set [3] concerns the target T1, human CMBL (Homo sapiens, UniProt Q96DG6).
T1 sequence (Q96DG6 1-245): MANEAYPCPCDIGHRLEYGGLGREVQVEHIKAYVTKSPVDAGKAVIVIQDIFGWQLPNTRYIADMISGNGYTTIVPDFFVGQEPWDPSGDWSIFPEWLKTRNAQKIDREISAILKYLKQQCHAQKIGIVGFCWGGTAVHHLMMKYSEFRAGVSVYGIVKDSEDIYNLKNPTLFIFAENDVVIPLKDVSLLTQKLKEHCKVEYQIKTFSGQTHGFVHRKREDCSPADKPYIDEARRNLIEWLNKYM
It is filed as biochemical.

Data set [4] has as its system OM-hydrolyzing activity in human plasma. Kind of data set: Effect of esterase inhibitors on OM-hydrolyzing activity in human plasma. Format: biochemical. The settings on record: OM 250 μM, 5 min. Summed up: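 Human plasma, diluted to 2.5 mg protein/ml, incubated 5 min with OM substrate (250 μM) plus one esterase inhibitor: BNPP, DFP, PCMB, eserine or PMSF at 1000 μM, or EDTA at 500 μM. Olmesartan formed was quantified by reversed-phase C18 HPLC with UV at 254 nm. Activity was expressed as formation rate. Means of duplicate determinations.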

Data set [5] addresses T1, human CMBL. Kind of data set: Hydrolysis of medoxomil prodrugs by recombinant CMBL. The settings on record: CMBL-transfected mammalian cell lysate, pH 7.4, 37 °C. It is filed as in vitro ADME.
Data set [6] can be described thus: OM hydrolysis in human liver cytosol, kinetic analysis. It is filed as in vitro ADME. The gist of the method:
(§1)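 Commercial human liver or intestinal subcellular fractions were incubated in 10 mM potassium phosphate (pH 7.4) at 37 °C with OM at 7.81–1000 μM. Protein was 0.05 mg/ml for liver and intestinal cytosols, 0.5 mg/ml for liver microsomes and 0.25 mg/ml for intestinal microsomes. Olmesartan was measured by C18 HPLC-UV at 254 nm, net of buffer-control hydrolysis. Km and Vmax came from nonlinear least-squares Michaelis–Menten fits of triplicates.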

Data set [7] in a line: OM hydrolysis in human intestinal cytosol, kinetic analysis. Format: in vitro ADME. The gist of the method:
as §1

The nature of data set [8]: OM hydrolysis in human liver microsomes, kinetic analysis. It is filed as in vitro ADME. The gist of the method:
as §1
In general terms: Liver microsomes are a subcellular fraction often used to study metabolism.

Data set [9] in a line: OM hydrolysis in human intestinal microsomes, kinetic analysis. It is filed as in vitro ADME. Summed up:
as §1

Data set [10] can be described thus: Prodrug in portal or circulating blood of rats. It is filed as in vivo. The settings on record: data not shown.
Data set [11] has as its system human plasma PON1. The settings on record: cited from earlier work.
The subject of data set [12] is plasma albumin. The settings on record: cited from earlier work.
Data set [13] has as its target T1, human CMBL. Kind of data set: Hydrolysis of typical esterase substrates by recombinant CMBL. It is filed as biochemical. The settings on record: substrate 1 mM, CMBL-transfected cell lysate 0.05 mg protein/ml.
In data set [14] the target is T1, human CMBL. Kind of data set: Ulifloxacin formation from prulifloxacin by recombinant CMBL. It is filed as in vitro ADME. The settings on record: HEPES pH 7.4, 37 °C, CMBL-transfected mammalian cell lysate.

In the case of `O=[N+]([O-])c1ccc(OP(=O)(O)Oc2ccc([N+](=O)[O-])cc2)cc1` [BNPP, Bis-p-nitrophenylphosphate], the “Inhibition of OM-hydrolyzing activity” value in data set [1] is “partially inhibited”; in [2] it was “partially inhibited”; in [3], approximately 50%.

`O=C(O)CN(CCN(CC(=O)O)CC(=O)O)CC(=O)O` [EDTA]: the “Inhibition of OM-hydrolyzing activity” value is “not inhibited” in [1], “not inhibited” in data set [2], “almost completely inhibited” in data set [4] (inhibitor 500 μM) and “no inhibition” in data set [3].

Consider `Cc1oc(=O)oc1COC(=O)C1=C([C@H]2CCCO2)S[C@@H]2[C@@H]([C@@H](C)O)C(=O)N12` [Faropenem medoxomil], for which the “Hydrolysis by recombinant CMBL” value in [5] is “readily hydrolyzed”.

As for `Cc1oc(=O)oc1COC(=O)[C@@H]1N2C(=O)[C@@H](NC(=O)[C@H](N)c3ccccc3)[C@H]2SC1(C)C` [Lenampicillin], the “Hydrolysis by recombinant CMBL” value in [5] is “readily hydrolyzed”.

Usually Km stands for the substrate concentration at which the rate is half of its maximum. `CCCc1nc(C(C)(C)O)c(C(=O)OCc2oc(=O)oc2C)n1Cc1ccc(-c2ccccc2-c2nnn[nH]2)cc1` [Olmesartan medoxomil]: the Vmax in data set [6] (Liver cytosol, mean ± S.E.) amounted to 19.7 ± 0.8 nmol/min/mg protein; in data set [7] (Intestinal cytosol, mean ± S.E.) it was 45.1 ± 2.0 nmol/min/mg protein; in data set [8] (Liver microsomes, mean ± S.E.), 15.0 ± 0.3 nmol/min/mg protein; in data set [9] (Intestinal microsomes, mean ± S.E.) it was 6.76 ± 0.11 nmol/min/mg protein. In addition, the Michaelis-Menten constant (Km) came out at 160 ± 19 µM in [6] (human, liver cytosol, pH 7.4); 193 ± 24 µM in data set [7] (human, intestinal cytosol, pH 7.4); 481 ± 23 µM in data set [8] (human, liver microsomes, pH 7.4); 236 ± 10 µM in [9] (human, intestinal microsomes, pH 7.4). For the same compound, the “Prodrug detected in portal or circulating blood” value in data set [10] is “no prodrug was detected”. Moreover, the “Hydrolysis by PON1” value in data set [11] (listed as OM) is listed as “capable of hydrolyzing; also recorded: hydrolyze”. Further, the “Hydrolysis by plasma albumin” value in [12] is given as “capable of hydrolyzing”.

In the case of `O=C(O)c1cc[c]([Hg][Cl])cc1` [PCMB, p-chloromercuribenzoate], the “Inhibition of OM-hydrolyzing activity” value in data set [1] is on record as “strongly inhibited”; in data set [2], “strongly inhibited”; in data set [4] (inhibitor 1000 μM) it was “almost completely inhibited”; in data set [3] it was “almost completely inhibited”.

Turning to `O=S(=O)(F)Cc1ccccc1` [PMSF, Phenylmethylsulfonyl fluoride], the “Inhibition of OM-hydrolyzing activity” value in data set [1] is on record as “not inhibited”; in data set [2], “not inhibited”; in data set [3], “no inhibition”.

With `CC(=O)SCC[N+](C)(C)C.[I-]` [acetylthiocholine iodide], the “Hydrolysis by recombinant CMBL” value in data set [13] is “does not hydrolyze”.

For `CNC(=O)Oc1ccc2c(c1)[C@]1(C)CCN(C)[C@@H]1N2C` [eserine], the results for the “Inhibition of OM-hydrolyzing activity” value in data set [1], in data set [2] and in data set [3] were “not inhibited”, “not inhibited” and “no inhibition”, respectively.

As to `CC(=O)Oc1ccc([N+](=O)[O-])cc1` [p-nitrophenyl acetate], the “Hydrolysis by recombinant CMBL” value in [13] is “does not hydrolyze”.

Regarding `CC(=O)Oc1ccccc1` [phenyl acetate], the “Hydrolysis by recombinant CMBL” value in [13] was “does not hydrolyze”.

Turning to `Cc1oc(=O)oc1CN1CCN(c2cc3c(cc2F)c(=O)c(C(=O)O)c2n3C(C)S2)CC1` (centres unmarked) [prulifloxacin], the “Enzymatic hydrolysis by recombinant human CMBL” value in data set [14] is on record as “not enzymatically hydrolyzed; also recorded: not hydrolyzed at all”. Also, the “Hydrolysis by PON1” value in data set [11] was “hydrolyze”.
